In test [1] the target is Alpha-galactosidase (Coffea arabica) (UniProt Q42656). The experiment in a line: Inhibition of coffee beans alpha-galactosidase at 1 mM using p-nitrophenyl glycopyranoside preincubated for 5 mins followed by substrate addition measured after 20 mins by visible absorption spectroscopic method relative to control. The method in brief:
(§1)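 Test compound at 1 mM in well. Mix: 0.01–0.5 units/mL enzyme plus 10 mM p-nitrophenyl glycopyranoside (aqueous solution), buffered to the enzyme's optimal pH. Enzyme and inhibitor preincubated 5 min at rt. Substrate then added and incubated 20 min at 37 °C. Stopped with sodium borate (pH 9.8). p-Nitrophenolate read at 405 nm. Duplicates averaged.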

Test [2] addresses Beta-galactosidase (Escherichia coli) (UniProt Q8VNN2). The experiment in a line: Inhibition of Escherichia coli beta-galactosidase at 1 mM using p-nitrophenyl glycopyranoside preincubated for 5 mins followed by substrate addition measured after 20 mins by visible absorption spectroscopic method relative to control. In a few lines:
as §1

The next test is filed under the species Bos taurus. The experiment in a line: Inhibition of bovine kidney alpha-L-fucosidase at 1 mM using p-nitrophenyl glycopyranoside preincubated for 5 mins followed by substrate addition measured after 20 mins by visible absorption spectroscopic method relative to control. The method in brief:
as §1

Test [3] has as its target T1, Alpha-mannosidase (Canavalia ensiformis) (UniProt C0HJB3).
T1 sequence (whole entry): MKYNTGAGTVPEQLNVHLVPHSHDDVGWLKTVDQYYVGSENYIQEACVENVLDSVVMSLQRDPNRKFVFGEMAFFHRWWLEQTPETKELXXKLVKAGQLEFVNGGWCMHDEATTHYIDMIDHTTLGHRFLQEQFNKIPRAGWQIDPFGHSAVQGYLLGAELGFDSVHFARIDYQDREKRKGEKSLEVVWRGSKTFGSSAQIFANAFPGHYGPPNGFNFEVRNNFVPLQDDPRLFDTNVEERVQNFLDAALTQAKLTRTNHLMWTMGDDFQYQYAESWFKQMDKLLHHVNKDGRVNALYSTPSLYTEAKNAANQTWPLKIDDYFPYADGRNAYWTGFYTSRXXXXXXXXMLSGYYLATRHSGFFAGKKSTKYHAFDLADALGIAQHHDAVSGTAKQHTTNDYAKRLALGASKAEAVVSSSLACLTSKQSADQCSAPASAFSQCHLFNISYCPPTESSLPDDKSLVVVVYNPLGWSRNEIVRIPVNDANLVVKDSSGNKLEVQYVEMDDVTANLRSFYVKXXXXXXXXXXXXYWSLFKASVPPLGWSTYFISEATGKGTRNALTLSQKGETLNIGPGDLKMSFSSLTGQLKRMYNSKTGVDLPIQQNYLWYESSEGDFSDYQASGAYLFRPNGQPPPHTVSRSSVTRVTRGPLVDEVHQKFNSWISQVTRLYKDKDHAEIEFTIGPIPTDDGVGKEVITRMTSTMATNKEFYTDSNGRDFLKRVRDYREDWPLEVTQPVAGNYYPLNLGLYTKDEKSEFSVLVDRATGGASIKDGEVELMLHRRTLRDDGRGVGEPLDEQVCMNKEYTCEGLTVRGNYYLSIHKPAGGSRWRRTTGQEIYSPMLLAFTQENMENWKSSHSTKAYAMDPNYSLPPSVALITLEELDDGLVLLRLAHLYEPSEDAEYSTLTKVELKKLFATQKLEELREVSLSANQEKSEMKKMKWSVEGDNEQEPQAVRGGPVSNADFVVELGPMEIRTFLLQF
The experiment in a line: Inhibition of jack bean alpha-mannosidase at 1 mM using p-nitrophenyl glycopyranoside preincubated for 5 mins followed by substrate addition measured after 20 mins by visible absorption spectroscopic method relative to control. In a few lines:
as §1

For another test, the system named is Saccharomyces cerevisiae. The experiment in a line: Inhibition of yeast alpha glucosidase at 1 mM using p-nitrophenyl glycopyranoside preincubated for 5 mins followed by substrate addition measured after 20 mins by visible absorption spectroscopic method relative to control. In a few lines:
as §1

Another test deals with Canavalia ensiformis. The experiment in a line: Inhibition of jack bean beta-N-acetylglucosaminidase at 1 mM using p-nitrophenyl glycopyranoside preincubated for 5 mins followed by substrate addition measured after 20 mins by visible absorption spectroscopic method relative to control. In a few lines:
as §1

The test system of test [4] is Prunus dulcis. The experiment in a line: Inhibition of almond beta-glucosidase at 1 mM using p-nitrophenyl glycopyranoside preincubated for 5 mins followed by substrate addition measured after 20 mins by visible absorption spectroscopic method relative to control. In a few lines:
as §1

The next test relates to Cornu aspersum. The experiment in a line: Inhibition of snail beta-mannosidase at 1 mM using p-nitrophenyl glycopyranoside preincubated for 5 mins followed by substrate addition measured after 20 mins by visible absorption spectroscopic method relative to control. The method in brief: as §1
Another test relates to Oryza sativa. Description: Inhibition of rice alpha-glucosidase at 1 mM using p-nitrophenyl glycopyranoside preincubated for 5 mins followed by substrate addition measured after 20 mins by visible absorption spectroscopic method relative to control. In a few lines: as §1
The target of test [5] is T2, Beta-galactosidase (Aspergillus oryzae) (UniProt B7VU80).
T2 sequence (whole entry): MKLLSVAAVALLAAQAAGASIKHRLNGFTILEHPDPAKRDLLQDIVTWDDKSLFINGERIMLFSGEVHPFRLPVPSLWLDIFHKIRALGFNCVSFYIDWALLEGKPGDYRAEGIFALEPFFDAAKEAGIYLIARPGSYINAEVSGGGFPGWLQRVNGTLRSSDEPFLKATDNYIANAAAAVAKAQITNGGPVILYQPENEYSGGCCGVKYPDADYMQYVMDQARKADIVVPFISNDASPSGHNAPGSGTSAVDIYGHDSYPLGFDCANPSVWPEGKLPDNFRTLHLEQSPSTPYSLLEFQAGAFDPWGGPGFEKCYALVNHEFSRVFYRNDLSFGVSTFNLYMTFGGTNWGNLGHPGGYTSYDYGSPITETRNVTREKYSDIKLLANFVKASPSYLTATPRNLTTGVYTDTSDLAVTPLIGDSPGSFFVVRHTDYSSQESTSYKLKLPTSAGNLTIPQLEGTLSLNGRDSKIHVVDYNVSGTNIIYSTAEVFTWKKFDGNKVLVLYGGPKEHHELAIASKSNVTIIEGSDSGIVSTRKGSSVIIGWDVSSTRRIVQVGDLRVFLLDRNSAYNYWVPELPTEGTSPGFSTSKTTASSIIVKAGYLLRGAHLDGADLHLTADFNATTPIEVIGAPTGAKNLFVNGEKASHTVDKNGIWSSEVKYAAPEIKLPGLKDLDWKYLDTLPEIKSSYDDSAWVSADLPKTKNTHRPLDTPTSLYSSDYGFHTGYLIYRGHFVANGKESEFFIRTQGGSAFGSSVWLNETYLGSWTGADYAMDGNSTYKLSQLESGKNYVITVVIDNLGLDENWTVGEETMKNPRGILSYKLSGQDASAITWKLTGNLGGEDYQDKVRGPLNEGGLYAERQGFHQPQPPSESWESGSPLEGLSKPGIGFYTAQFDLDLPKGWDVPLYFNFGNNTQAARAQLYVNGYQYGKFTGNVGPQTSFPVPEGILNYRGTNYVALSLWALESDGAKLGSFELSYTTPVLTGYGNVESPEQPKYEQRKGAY
Description: Inhibition of Aspergillus oryzae beta-galactosidase at 1 mM using p-nitrophenyl glycopyranoside preincubated for 5 mins followed by substrate addition measured after 20 mins by visible absorption spectroscopic method relative to control. The method in brief:
as §1

A further test concerns Aspergillus niger. Description: Inhibition of Aspergillus niger amyloglucosidase at 1 mM using p-nitrophenyl glycopyranoside preincubated for 5 mins followed by substrate addition measured after 20 mins by visible absorption spectroscopic method relative to control. In a few lines:
as §1

For test [6], the system named is Prunus dulcis. The experiment in a line: Inhibition of almond beta-glucosidase at 10 uM using p-nitrophenyl glycopyranoside preincubated for 5 mins followed by substrate addition measured after 20 mins by visible absorption spectroscopic method relative to control. In a few lines:
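Crude click-reaction products screened in situ. Azide (final 15 mM) was reacted with each alkyne using sodium ascorbate/CuSO4 in tBuOH–H2O for 24 h at rt, then diluted with water. Tested at 10 μM per well, assuming quantitative conversion, against almond β-glucosidase at pH 5, 37 °C. p-Nitrophenyl glycoside read-out at 405 nm.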

Activity calls are given as the source filed them. No cut-off for these calls is given here.

A word on the inhibition: it is the percentage by which the read-out fell short of the control.

Chain of Alpha-galactosidase (Coffea arabica) (Q42656 16-378 limits assumed): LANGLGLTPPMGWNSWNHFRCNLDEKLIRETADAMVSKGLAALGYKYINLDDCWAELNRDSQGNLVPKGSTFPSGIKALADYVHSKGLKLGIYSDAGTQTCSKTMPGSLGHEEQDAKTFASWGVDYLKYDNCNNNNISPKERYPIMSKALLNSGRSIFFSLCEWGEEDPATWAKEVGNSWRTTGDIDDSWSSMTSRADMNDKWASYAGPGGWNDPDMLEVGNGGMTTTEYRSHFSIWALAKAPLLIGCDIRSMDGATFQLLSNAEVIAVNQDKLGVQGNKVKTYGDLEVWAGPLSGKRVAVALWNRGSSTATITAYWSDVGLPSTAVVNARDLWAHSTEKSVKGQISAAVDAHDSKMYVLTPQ
Chain of Beta-galactosidase (Escherichia coli) (Q8VNN2 whole entry, looked up): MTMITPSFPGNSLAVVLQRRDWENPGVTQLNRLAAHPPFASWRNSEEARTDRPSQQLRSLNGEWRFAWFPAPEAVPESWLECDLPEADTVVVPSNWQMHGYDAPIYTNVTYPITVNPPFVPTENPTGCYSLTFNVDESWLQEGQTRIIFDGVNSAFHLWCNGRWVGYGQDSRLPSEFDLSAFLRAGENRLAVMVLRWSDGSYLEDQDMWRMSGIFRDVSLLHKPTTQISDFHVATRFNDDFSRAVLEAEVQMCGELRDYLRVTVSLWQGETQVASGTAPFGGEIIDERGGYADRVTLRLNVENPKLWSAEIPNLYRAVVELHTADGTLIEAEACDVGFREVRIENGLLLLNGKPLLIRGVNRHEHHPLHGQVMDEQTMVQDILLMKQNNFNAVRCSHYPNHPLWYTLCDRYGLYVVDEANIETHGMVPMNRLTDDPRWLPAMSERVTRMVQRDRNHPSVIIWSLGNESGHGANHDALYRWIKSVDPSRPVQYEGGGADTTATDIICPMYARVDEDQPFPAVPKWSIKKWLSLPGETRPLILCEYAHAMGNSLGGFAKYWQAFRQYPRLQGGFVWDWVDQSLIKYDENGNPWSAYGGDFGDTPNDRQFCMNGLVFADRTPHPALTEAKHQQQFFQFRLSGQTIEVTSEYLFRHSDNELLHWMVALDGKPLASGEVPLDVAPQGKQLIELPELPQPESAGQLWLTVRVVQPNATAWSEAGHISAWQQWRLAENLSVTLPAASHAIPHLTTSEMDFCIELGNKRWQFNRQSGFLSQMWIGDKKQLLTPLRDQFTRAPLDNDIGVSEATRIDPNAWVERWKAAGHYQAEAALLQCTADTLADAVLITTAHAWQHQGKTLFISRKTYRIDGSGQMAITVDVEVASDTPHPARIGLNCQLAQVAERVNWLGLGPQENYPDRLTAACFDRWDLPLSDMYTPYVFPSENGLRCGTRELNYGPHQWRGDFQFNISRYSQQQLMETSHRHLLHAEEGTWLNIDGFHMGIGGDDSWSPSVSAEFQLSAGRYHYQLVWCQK

Turning to `O[C@@H]1[C@H](O)CN[C@H]1c1cn(Cc2ccccc2)nn1`, the inhibition result (in [1]; in test [2]; in test [3]; with Saccharomyces cerevisiae; in the test on Canavalia ensiformis; in the test with Prunus dulcis [4]) was “inactive” in each case. Moreover, the inhibition result (with Cornu aspersum; in the test on Oryza sativa; in [5]; in the test with Aspergillus niger) was “inactive” in each case. The compound further displayed an inhibition in the test filed under Bos taurus of 71%.
Consider `O[C@H]1[C@@H](O)CN[C@@H]1Cn1cc(-c2ccccc2)nn1`, for which the inhibition entry (in test [1]; in test [2]; in the test filed under Bos taurus; with Saccharomyces cerevisiae; with Canavalia ensiformis; in the test on Cornu aspersum) was “inactive” throughout. The inhibition entry (with Oryza sativa; in [5]; with Aspergillus niger) was “inactive” in each case. In addition, the inhibition in test [3] came out at 60%; with Prunus dulcis [4], 49%.
Consider `Cc1ccc(S(=O)(=O)OCCOCCOCCOCCOCCOCCOCc2cn(C[C@@H]3NC[C@@H](O)[C@H]3O)nn2)cc1`, for which the inhibition result in the test with Prunus dulcis [6] is “inactive”.
On the same count and under the same terms, next, `OCc1cn(C[C@@H]2NC[C@@H](O)[C@H]2O)nn1`: “inactive”; `O[C@@H]1[C@H](O)CN[C@H]1Cn1cc(COc2ccccc2)nn1`: “inactive”; `OCCOCCOCCOCCOCCOCCOCc1cn(C[C@@H]2NC[C@@H](O)[C@H]2O)nn1`: “inactive”.
On the same count and under the same terms, next, `O[C@@H]1[C@H](O)CN[C@H]1Cn1cc(CC2CCCCC2)nn1`: “inactive”.
On to `O[C@@H]1[C@H](O)CN[C@H]1CNC(=S)Nc1ccccc1`, for which the inhibition in test [1] is 16%; with Prunus dulcis [4], 74%; in the test with Cornu aspersum it was 45%; in the test with Aspergillus niger it was 18%. For the same compound, the inhibition entry (in test [2]; in the test listed under Bos taurus; in test [3]; in the test with Saccharomyces cerevisiae; in the test with Canavalia ensiformis; in the test with Oryza sativa) was “inactive” throughout. Moreover, the inhibition entry in [5] is “inactive”.
With `NCc1cn(C[C@@H]2NC[C@@H](O)[C@H]2O)nn1`, the inhibition result in the test with Prunus dulcis [6] is “inactive”.
Same read-out and setting: as for `Cc1oc(CO)cc1C(=O)NCc1cn(C[C@@H]2NC[C@@H](O)[C@H]2O)nn1`, the entry is “inactive”.
The same measure, in the same setting: next, `COc1ccc(-c2cn(C[C@@H]3NC[C@@H](O)[C@H]3O)nn2)cc1`: “inactive”; `O=C(O)CCCc1cn(C[C@@H]2NC[C@@H](O)[C@H]2O)nn1`: “inactive”.
As to `O[C@@H]1[C@@H](c2cn(Cc3ccccc3)nn2)NC[C@@H]1O`, the inhibition entry (in test [1]; in test [2]; with Saccharomyces cerevisiae; with Canavalia ensiformis; in the test with Prunus dulcis [4]; in the test on Cornu aspersum) was “inactive” throughout. Further, the inhibition entry (in the test with Oryza sativa; in [5]; in the test on Aspergillus niger) was “inactive” each time. For the same compound, the inhibition in the test listed under Bos taurus stood at 21%; in [3], 30%.
Turning to `OCCOCc1cn(C[C@@H]2NC[C@@H](O)[C@H]2O)nn1`, in the test with Prunus dulcis [6], the inhibition entry was “inactive”.
On to `OCc1ccc(-c2cn(C[C@@H]3NC[C@@H](O)[C@H]3O)nn2)cc1`, for which the inhibition entry in the test on Prunus dulcis [6] is “inactive”.
Take `OCCCc1cn(C[C@@H]2NC[C@@H](O)[C@H]2O)nn1`: in the test with Prunus dulcis [6], the inhibition entry is “inactive”.
For the compound `COC(=O)c1cn(C[C@@H]2NC[C@@H](O)[C@H]2O)nn1`, the inhibition result in the test on Prunus dulcis [6] was “inactive”.
As to `O[C@@H]1[C@H](O)CN[C@H]1Cn1cc(C2(O)CCCCC2)nn1`, the inhibition entry in the test with Prunus dulcis [6] is “inactive”.
`O=C(NC[C@@H]1NC[C@@H](O)[C@H]1O)c1ccccc1`: the inhibition entry (in test [1]; in test [2]; in the test with Saccharomyces cerevisiae; in the test on Cornu aspersum; with Oryza sativa; in test [5]) was “inactive” each time. Moreover, the inhibition entry in the test with Aspergillus niger was “inactive”. Moreover, the inhibition worked out at 15% in the test filed under Bos taurus, 71% in test [3], 17% in the test with Canavalia ensiformis and 79% in the test with Prunus dulcis [4].
For `COc1ccc2cc(-c3cn(C[C@@H]4NC[C@@H](O)[C@H]4O)nn3)ccc2c1`, in the test with Prunus dulcis [6], the inhibition entry was “inactive”.
Still for that read-out and setting: as for `CN(Cc1ccccc1)Cc1cn(C[C@@H]2NC[C@@H](O)[C@H]2O)nn1`, the entry is “inactive”; as for `O=C(NCc1cn(C[C@@H]2NC[C@@H](O)[C@H]2O)nn1)c1ccccc1`, “inactive”.

For the origin of these results see ChEMBL document CHEMBL4190262, “Tuning of β-glucosidase and α-galactosidase inhibition by generation and in situ screening of a library of pyrrolidine-triazole hybrid molecules” (Eur J Med Chem, 2017).
